Screening data from PubChem.
Most compounds without a hit are left out; they make up all but 2.5% or so of the library.
NadD block – inhibitors of Staphylococcus aureus NadD | purified NadD enzyme, colorimetric absorbance read-out | inhibition, % at 20 µM | 0.78% of 360,000 active; in the data active = inhibition above about 26%
ABHD5-PLIN5 inh – ABHD5-PLIN5 protein interaction inhibition; Q00G26+Q8WTS1; Split G. princeps luciferase complementation, luminescence, 4 h; inhibition, % at 4 µM; 0.78% of 360,000 active; AID 602281;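 active = inhibition above the mean inhibition across every tested compound plus 3 SD, cut at about 22% in these data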;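 note: 0% = DMSO only wells and the 100% control is not disclosed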
GRK2 aptamer HTS – human GRK2 inhibition via aptamer displacement. P25098. bead flow cytometry, FAM-aptamer displacement from GRK2. inhibition of aptamer binding, % at 10 µM. 0.59% of 330,000 active. AID 488847;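 active = inhibition of aptamer binding above 40%, roughly 3 SD of noise, on plates passing a quality check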;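 note: median bead fluorescence of bound FAM aptamer so fluorescent compounds give negative values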
Beta2AR agonist – human beta-2 adrenergic receptor agonism by FAP. Am2.2-beta2AR cells, FAP receptor internalization, flow cytometry. 0.43% of 340,000 active. P07550. response, % (no concentration beside the values);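 active = response above a set limit, near 3 SD of response in nonfluorescent compounds, cut at about 42% in these data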
Target sequence (P07550 whole entry, looked up): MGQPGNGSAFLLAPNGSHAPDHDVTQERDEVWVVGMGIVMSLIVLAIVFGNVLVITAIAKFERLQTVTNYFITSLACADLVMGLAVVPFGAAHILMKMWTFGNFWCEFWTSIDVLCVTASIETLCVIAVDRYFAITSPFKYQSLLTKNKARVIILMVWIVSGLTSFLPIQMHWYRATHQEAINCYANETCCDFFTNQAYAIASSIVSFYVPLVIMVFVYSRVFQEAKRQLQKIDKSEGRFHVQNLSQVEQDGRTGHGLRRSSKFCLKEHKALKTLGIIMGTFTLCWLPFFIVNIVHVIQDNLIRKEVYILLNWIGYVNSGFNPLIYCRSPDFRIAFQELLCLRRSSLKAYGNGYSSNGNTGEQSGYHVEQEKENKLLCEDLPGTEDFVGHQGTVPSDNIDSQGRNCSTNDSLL
SENP1 inh – inhibitors of human SENP1 SUMO protease catalytic domain. recombinant SENP1 catalytic domain, CyPet-SUMO1-YPet FRET cleavage. inhibition, % at 10 µM. 0.21% of 360,000 active. AID 624204;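 active = inhibition at least 30% at 10 µM, raw YFP signal under a set limit, fluorescence ratio 0.5 to 1.5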;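 note: 0% = enzyme with DMSO and 100% = no enzyme wells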
Target sequence (Q9P0U3 419-644 limits assumed): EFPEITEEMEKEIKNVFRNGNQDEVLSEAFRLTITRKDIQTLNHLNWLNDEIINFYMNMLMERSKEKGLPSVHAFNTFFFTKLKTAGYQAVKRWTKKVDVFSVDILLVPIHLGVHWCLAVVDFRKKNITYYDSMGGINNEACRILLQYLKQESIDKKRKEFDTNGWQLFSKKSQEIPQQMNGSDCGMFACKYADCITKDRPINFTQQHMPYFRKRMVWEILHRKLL
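Compound: 10 µM single point, 0.5% DMSO; Test system: hSENP1 catalytic domain, recombinant; Timing: 50 min reaction at room temperature; Technique: FRET, CFP and YFP emission; Control set: no-enzyme wells low, DMSO-plus-enzyme wells high control.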
ABHD5 PLIN5 conf – confirmation of human ABHD5-PLIN5 interaction inhibitors; biochemical ABHD5-PLIN5 interaction, luminescence; AID 651612; shares compounds with ABHD5-PLIN5 inh; inhibition, % at 4 µM; 67% of 2,200 active; in the data active = inhibition above about 23%;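 note: 0% = DMSO vehicle wells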
HNF4 counter – active in HNF4 split-luciferase counter-screen for ABHD5-PLIN5 inhibitors; shares compounds with ABHD5-PLIN5 inh; HNF4 dimerization, luminescence, biochemical; inhibition, % at 4 µM; 77% of 2,200 active; AID 651674;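 active = mean inhibition across replicate wells exceeding the computed hit threshold, cut at about 13% in these data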;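 note: light from luciferase halves that rejoin when HNF4 fusion proteins dimerize; 0% = DMSO only wells and the 100% control is not given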
Starred values were filed as active, the others as inactive; . = no result shown.

SMILES	NadD block	ABHD5-PLIN5 inh	GRK2 aptamer HTS	Beta2AR agonist	SENP1 inh	ABHD5 PLIN5 conf	HNF4 counter
Cc1ccc(NC2CCCN(C(=O)CSc3ccccn3)C2)cc1C (stereo not drawn)	-3.1	2.6	24.0	1.8	-0.2	.	.
CSC1=NCCN1C(=O)c1c(-c2c(F)cccc2Cl)noc1C	-0.9	6.9	2.0	-4.9	0.9	.	.
O=C(NCc1ccco1)Nc1ccc2nsnc2c1	8.9	38.0*	4.0	6.0	2.2	50.4*	81.7*
COc1cccc(CN2CCN(CC#Cc3ccccc3)CC2CCO)c1 (stereo not drawn)	-5.9	2.1	2.0	-91.8	-0.9	.	.
CCN(C(=O)COC(=O)/C=C/c1c(C)nn(-c2ccccc2)c1C)C1CCS(=O)(=O)C1 (stereo not drawn)	-2.3	2.5	1.0	0.3	1.4	.	.
O=C(/C=C/c1cccnc1)c1ccc(F)c(F)c1	2.1	71.5*	3.0	2.2	1.5	96.6*	94.7*
CCCCc1nnc(NC(=O)CCN2C(=O)C3CC=CCC3C2=O)s1 (stereo not drawn)	0.4	-12.0	0.0	5.9	-0.9	.	.
COc1ccc2oc(=O)c(C(=O)Nc3ccccc3O)cc2c1	-5.3	1.1	0.0	15.7	3.4	.	.
CN(Cc1cc([N+](=O)[O-])c2cccnc2c1O)C1CCCCC1	.	.	6.0	.	.	.	.
CCCN(CC1CCCO1)C(=O)CCc1nnc(CCc2ccc(OC)cc2)o1 (stereo not drawn)	-4.3	-10.1	0.0	1.8	0.8	.	.
O=C(COC(=O)COc1ccccc1)NC12CC3CC(CC(C3)C1)C2	0.4	4.4	0.0	-0.1	5.6	.	.
C[C@H](CO)N1C[C@H](C)[C@@H](CN(C)Cc2ccc(Oc3ccccc3)cc2)Oc2c(NC(=O)C3CC3)cccc2C1=O	1.2	27.9*	0.0	27.9	2.6	9.0	4.4
CC(C)NC[C@H](O)c1ccc(O)c(O)c1	0.1	4.6	.	.	0.9	.	.
COc1ccccc1/C=C/C(=O)c1ccccc1	-8.5	28.8*	1.0	-3.9	2.1	54.7*	33.7*
COC(=O)c1ccc2c(c1)C(C)(C)C(/C=C/c1ccc(O)cc1)=[N+]2C	26.8	70.9*	3.0	48.9*	-0.4	101.8*	100.6*
COc1ccccc1/C=C/C(=O)c1ccc(Cl)cc1	0.0	27.1*	2.0	0.2	-1.5	69.2*	48.7*
COc1ccc(Cc2nnc(Cl)c3ccccc23)cc1OC	-5.9	3.9	4.0	0.7	-0.3	.	.
C=CCn1c(SCC(=O)NCc2ccco2)nc2sc(C)c(C)c2c1=O	-1.5	-2.0	1.0	-0.5	0.7	.	.
Cc1ccc(NCCCn2ccc(NC(=O)OCc3ccccc3)nc2=O)cc1C	4.2	-2.0	.	5.6	3.2	.	.
CCOC(=O)Cn1c(=N)n(CCOc2ccc3ccccc3c2)c2ccccc21	5.2	25.1*	0.0	33.4	-2.9	9.4	8.8
O=C(O)c1ccc(/C=C2\COc3ccccc3C2=O)cc1	-0.2	32.1*	1.0	7.6	-1.1	84.0*	78.3*
C=CCn1c(SCC(C)=O)nc2scc(-c3ccco3)c2c1=O	14.2	33.6*	5.0	6.9	-13.9	53.7*	85.3*
O=C1/C(=C\c2ccccc2)CN(C(=O)CCN2CCCCC2)C/C1=C/c1ccccc1	3.3	98.3*	.	17.7	-4.9	103.1*	108.0*
COC(=O)c1cc(=O)n(Cc2cccs2)c(=Nc2ccc(F)cc2)s1	-8.4	44.8*	2.0	31.8	-0.2	64.5*	43.7*
O=C(O)c1cc([N+](=O)[O-])c(Sc2nc3ccccc3[nH]2)c([N+](=O)[O-])c1	4.0	34.9*	2.0	-0.7	0.9	52.8*	54.2*
SMILES	NadD block	ABHD5-PLIN5 inh	GRK2 aptamer HTS	Beta2AR agonist	SENP1 inh	ABHD5 PLIN5 conf	HNF4 counter
N#CCc1c(C#N)c(N)nc(N2CCN(C=O)CC2)c1C#N	6.9	23.2*	2.0	-6.6	-2.0	1.1	11.4
CC(C)(C)CC(C)(C)NC(=S)Nc1ccc2nc(-c3ccccn3)c(-c3ccccn3)nc2c1	13.0	-17.9	1.0	8.8	-19.0	.	.
COCCNC(=O)/C(C#N)=C/C=C/c1ccccc1	5.9	26.8*	29.0	11.0	-2.7	16.8	18.0*
Cc1ccc(N2CCN(C(=O)C(=O)c3ccc(F)c(F)c3)CC2)cc1	.	-13.6	.	.	1.1	.	.
Nc1c(C2CCCCC2)c(=O)on1C(=O)c1ccccc1	2.5	-18.9	.	0.3	2.7	.	.
C[C@H]1CN([C@@H](C)CO)C(=O)c2cccc(NC(=O)Nc3ccc(C(F)(F)F)cc3)c2O[C@H]1CN(C)C	-7.4	28.3*	0.0	16.7	0.7	13.0	3.1
COc1ccc(S(=O)(=O)CC(=O)c2cc3cc(Br)ccc3oc2=O)cc1	27.0	33.1*	5.0	8.6	-57.7	69.8*	53.4*
Cn1cccc1/C=C1\CC(C(C)(C)C)C/C(=C\c2cccn2C)C1=O (stereo not drawn)	-1.4	25.5*	0.0	6.9	-25.5	12.4	25.9*
CCOc1ncccc1C(=O)OCC(=O)NC(=O)c1ccccc1	1.5	-3.9	0.0	3.9	2.7	.	.
COc1ccc(C=C(C(=O)c2ccccc2)c2ccccc2)cc1	14.3	-2.6	.	.	-1.0	.	.
O=C(/C=C/c1ccco1)c1cccc([N+](=O)[O-])c1	21.4	28.6*	.	3.4	1.1	45.8*	29.9*
COc1ccc(/C=N\NC(=S)SCN2C(=O)C3CCC(C)(C2=O)C3(C)C)cc1 (stereo not drawn)	18.5	-11.0	4.0	5.0	1.2	.	.
COc1ccc(-c2cc3nc(C)cc(N4CCN(C(=O)c5ccco5)CC4)n3n2)cc1	6.2	5.1	.	.	0.2	.	.
Cn1cncc1C#Cc1ccc2cc(CCO)oc(=O)c2c1	0.4	-6.2	7.0	2.1	-13.6	.	.
O=c1[nH]c2ccc(Br)cc2c(=O)o1	-4.6	5.0	.	.	-57.5	.	.
COC(=O)c1ccc2nc(-c3ccco3)c(Cc3ccccc3C(F)(F)F)n2c1	19.0	52.1*	.	.	-3.7	24.4*	66.4*
Brc1ccc2nc(-c3ccco3)c(Cc3ccccc3)n2c1	7.7	59.1*	.	.	0.7	63.3*	94.6*
C=CC(=O)N1c2ccccc2Sc2ccc(NC(=O)OCC)cc21	3.6	30.4*	0.0	6.4	3.5	61.5*	29.4*
CC(C)N(C(=O)CSc1nnc(-c2cc3ccccc3cc2O)n1Cc1ccco1)C(C)C	-3.4	-1.3	6.0	-11.0	1.8	.	.
